Laboratory results as given in PMC4418331 (Journal of Clinical Pharmacology, 2015).

What was measured:
[1] = Safety and tolerability assessments; assay type: in vivo, human (postmenopausal women with T2D); settings: for Increase in serum amylase concentration / Increase in serum lipase concentration: mean ± SD
How it was run: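 Test compound given subcutaneously once weekly, escalated 0.25 mg for 4 weeks, 0.5 mg for 4 weeks, then 1.0 mg for 5 weeks. A combined oral contraceptive was given once daily for 8 days before escalation and again during the final week. The investigator recorded AEs, both observed and spontaneously reported, with severity graded and relation assessed. Amylase and lipase were measured as change from baseline to end of treatment and to follow-up (5 weeks after last dose), mean ± SD.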

[2] = cited from earlier work
[3] = test system: dipeptidyl peptidase-4 (DPP-4); settings: in words; native GLP-1 ref 1; semaglutide ref 12; cited from earlier work
[4] = baseline to end of semaglutide treatment

Q: With `CC[C@H](C)[C@H](NC(=O)[C@H](Cc1ccccc1)NC(=O)[C@H](CCC(=O)O)NC(=O)[C@H](CCCCNC(=O)COCCOCCNC(=O)COCCOCCNC(=O)CC[C@H](NC(=O)CCCCCCCCCCCCCCCCC(=O)O)C(=O)O)NC(=O)[C@H](C)NC(=O)[C@H](C)NC(=O)[C@H](CCC(N)=O)NC(=O)CNC(=O)[C@H](CCC(=O)O)NC(=O)[C@H](CC(C)C)NC(=O)[C@H](Cc1ccc(O)cc1)NC(=O)[C@H](CO)NC(=O)[C@H](CO)NC(=O)[C@@H](NC(=O)[C@H](CC(=O)O)NC(=O)[C@H](CO)NC(=O)[C@@H](NC(=O)[C@H](Cc1ccccc1)NC(=O)[C@@H](NC(=O)CNC(=O)[C@H](CCC(=O)O)NC(=O)C(C)(C)NC(=O)[C@@H](N)Cc1cnc[nH]1)[C@@H](C)O)[C@@H](C)O)C(C)C)C(=O)N[C@@H](C)C(=O)N[C@@H](Cc1c[nH]c2ccccc12)C(=O)N[C@@H](CC(C)C)C(=O)N[C@H](C(=O)N[C@@H](CCCNC(=N)N)C(=O)NCC(=O)N[C@@H](CCCNC(=N)N)C(=O)NCC(=O)O)C(C)C` [semaglutide] as the compound, how does the Subjects reporting diarrhea ([1]; 6 subjects, all mild or moderate) read?
A: The Subjects reporting diarrhea was 14%.

Q: And the “Severe hypoglycemia (ADA classification)” value ([1]; FPG at study site and self-measured at home)?
A: Its value is “no cases of severe hypoglycemia were reported”.

Q: And the “Increase in serum amylase concentration” value [1, 4]?
A: The value was 1.5 ± 15.3 U/L.

Q: And the “Increase in serum lipase concentration” value [1, 4]?
A: Its value is 9.4 ± 24.3 U/L.

Q: What about the “Increase in serum amylase concentration” value ([1]; baseline to follow-up) of the same compound?
A: Its value is 7.0 ± 14.1 U/L.

Q: What about the “Increase in serum lipase concentration” value ([1]; baseline to follow-up) of the same compound?
A: Its value is 10.7 ± 32.6 U/L.

Q: And the Antisemaglutide antibodies ([1]; in vivo)?
A: The Antisemaglutide antibodies was “No antisemaglutide antibodies were detected in any subject”.

Q: What about the “Changes in ECG or safety laboratory parameters, including calcitonin” value ([1]; in vivo) of the same compound?
A: Its value is “No clinically meaningful changes were observed”.

Q: What about the Pancreatitis ([1]; in vivo) of the same compound?
A: The Pancreatitis was “No cases of pancreatitis were reported”.

Q: What about the “Serum amylase values ≥3x ULN” value ([1]; in vivo) of the same compound?
A: Its value is “No value was ≥3x ULN”.

Q: What about the “Duration of nausea episodes, median” value ([1]; min, max: 0.01, 95.6) of the same compound?
A: Its value is 3.9 days.

Q: And the Injection-site reactions ([1]; s.c. injection)?
A: The Injection-site reactions was “no injection-site reactions were reported”.

Q: What about the “Subjects reporting TEAEs” value ([1]; whole study (oral contraceptive and semaglutide periods), 38 of 43 subjects) of the same compound?
A: Its value is 88%.

Q: What about the “Serious AEs” value ([1]; whole study, n = 43) of the same compound?
A: Its value is “No serious AEs were reported”.

Q: What about the “Reported t1/2” value [2] of the same compound?
A: The value was 155 to 184 h.

Q: What about the “Degradation by dipeptidyl peptidase-4 (DPP-4)” value [3] of the same compound?
A: The value was “less susceptible to degradation by DPP-4”.

Q: With “Glucagon-like peptide-1 [native GLP-1, reference compound]” as the compound, how does the “Half-life (t1/2)” value ([2]; in words) read?
A: The value was “very short”.

Q: What about the “Degradation by dipeptidyl peptidase-4 (DPP-4)” value [3] of the same compound?
A: Its value is “rapidly degraded”.
